These results are taken from ChEMBL document CHEMBL3352765, “Synthesis and evaluation of the cytotoxic activity of 1,2-furanonaphthoquinones tethered to 1,2,3-1H-triazoles in myeloid and lymphoid leukemia cell lines” (Eur J Med Chem, 2014).

Series [1] concerns PBMC. Put plainly: Cytotoxicity against normal human PBMC assessed as reduction in cell viability at 10 times anti-leukemic IC50 after 48 hrs by Alamar blue assay. It is filed as cell-based. An outline of the steps: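 Gradient-isolated donor PBMCs (three donors), 5 × 10⁴/well in RPMI 1640 with 10% inactivated FBS. […] Viability was measured by AlamarBlue with 24 h dye incubation and fluorescence at ex 560/em 590 nm.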

The next series has as its system MOLT-4. Put plainly: Cytotoxicity against human MOLT4 cells after 48 hrs by Alamar blue assay. The conditions noted are these: MOLT-4, 48 h. It is filed as functional, cell-based. An outline of the steps:
(§1)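 Cells seeded at 2.5 × 10⁴/well and exposed to compounds for 48 h in total. AlamarBlue was added before the end of the 48 h (CCRF-CEM 2 h, MOLT-4 6 h). Resorufin fluorescence was read at ex 560/em 590 nm. Triplicate wells at six or seven concentrations. Controls were cells with medium and up to 1% DMSO. IC50 is the concentration killing 50% of cells.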

The next series relates to CCRF-CEM. Put plainly: Cytotoxicity against human CCRF-CEM cells after 48 hrs by Alamar blue assay. It is filed as functional, cell-based. An outline of the steps:
as §1

The nature of series [2]: Induction of hemolysis in lamb blood erythrocytes at 1000 uM incubated for 10 mins by microplate reader method. It is filed as cell-based, Ovis aries, Erythrocyte. The conditions noted are these: sheep, read-out: Activity. An outline of the steps: (§2)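 Fresh lamb erythrocytes were collected by centrifugation at 1500 rpm for 15 min and washed three times in PBS with 10 mM glucose, pH 7.4. They were used at 4 × 10⁸/well in triplicate, with compounds at a final 1000 µM and retests at 200 µM. After centrifugation at 13,000 rpm for 15 min, supernatant absorbance was read at 540 nm. Results are given as % of complete hemolysis from water osmotic shock.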

Series [3] is described as follows: Cytotoxicity against human KG1 cells after 48 hrs by Alamar blue assay. Type of series: functional, cell-based. The note with it: KG-1, 48 h. An outline of the steps: (§3)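 Cells were seeded and exposed to compounds for 48 h in total: K562 at 2.5 × 10⁴/well, KG1 at 5.0 × 10⁴/well. AlamarBlue was added 4 h (K562) or 6 h (KG1) before the end. Fluorescence was read at ex 560/em 590 nm. Triplicate wells at six or seven concentrations. Vehicle controls contained up to 1% DMSO and defined 100% survival. Readout was IC50.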

The next series concerns K562. Put plainly: Cytotoxicity against human K562 cells after 48 hrs by Alamar blue assay. It is filed as functional, cell-based. The note with it: K562, 48 h. An outline of the steps: as §3
Series [4] is described as follows: Induction of hemolysis in lamb blood erythrocytes at 200 uM incubated for 10 mins by microplate reader method. It is filed as cell-based, Ovis aries. The conditions noted are these: sheep, erythrocyte. An outline of the steps: as §2
Series [5] deals with PBMC. As to the kind of experiment: Cytotoxicity against normal human PBMC assessed as reduction in cell viability after 48 hrs by Alamar blue assay. It is filed as functional, cell-based. An outline of the steps:
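PBMCs were isolated from healthy-donor buffy coats by density gradient centrifugation and seeded at 5.0 × 10⁴/well in RPMI 1640 with 10% inactivated FBS. Exposure was 48 h, with AlamarBlue added for the final 24 h. Fluorescence was read at ex 560/em 590 nm. Triplicate wells at six or seven concentrations. IC50 was derived against vehicle controls.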

In series [6] the test system is PBMC. Put plainly: Cytotoxicity against normal human PBMC assessed as reduction in cell viability at 10 uM after 48 hrs by Alamar blue assay. Type of series: functional.
A short description of series [7]: Cytotoxicity against human lymphocytes. Type of series: cell-based. The conditions noted are these: Lymphocyte.
In another series the test system is V79. Put plainly: Cytotoxicity against Chinese hamster V79 cells. It is filed as cell-based. The conditions noted are these: Cricetulus griseus.

Each structure is given as a SMILES string. Where a name gives a salt, the structure may show the parent alone.

In the case of `COc1ccc(-c2cn(C3C4=C(OC3(C)C)c3ccccc3C(=O)C4=O)nn2)cc1` (stereo unspecified), the Activity in the series with PBMC [1] was greater than 80%. Further, the IC50 amounted to 34.5 µM with MOLT-4, 11.7 µM in the series on CCRF-CEM, 76.2 µM in series [3] and 9.06 µM with K562. Also, the hemolysis at 10 min, 1000 µM in series [2] is less than 5%.
Take `CC1(C)OC2=C(C(=O)C(=O)c3ccccc32)C1n1cc(C2=CCCCC2)nn1` (stereo unspecified): the Activity in the series with PBMC [1] is given as greater than 80%. The IC50 with MOLT-4 amounted to 0.28 µM; in the series on CCRF-CEM it was 12.6 µM; in [3], 8.41 µM; in the series on K562, 1.11 µM. The hemolysis at 10 min, 1000 µM in [2] is less than 5%.
In the case of `CC1(C)OC2=C(C(=O)C(=O)c3ccccc32)C1n1cc(C2CCCCC2)nn1` (stereo unspecified), the Activity result in the series with PBMC [1] is “Non-toxic”. In addition, the IC50 with MOLT-4 was 2.13 µM; in the series with CCRF-CEM it was 1.97 µM; in [3] it was 7.62 µM; with K562 it was 3.8 µM. For the same compound, the hemolysis at 10 min, 1000 µM in series [2] was less than 5%.
In the case of `CCCCCc1ccc(-c2cn(C3C4=C(OC3(C)C)c3ccccc3C(=O)C4=O)nn2)cc1` (stereo unspecified), the Activity is greater than 80% in the series with PBMC [1] and “Non-toxic” in series [4]. The IC50 in the series on MOLT-4 was found to be 2.62 µM; in the series with CCRF-CEM, 13.8 µM; in series [3], 3.92 µM; in the series with K562, 8.03 µM. For the same compound, in series [2], the hemolysis at 10 min, 1000 µM was greater than 5%.
In the case of `CCCc1cn(C2C3=C(OC2(C)C)c2ccccc2C(=O)C3=O)nn1` (stereo unspecified), in the series on PBMC [1], the Activity is greater than 80%. For the same compound, the IC50 in the series on MOLT-4 is 1.47 µM; with CCRF-CEM it was 3.14 µM; in series [3] it was 1.55 µM; in the series with K562 it was 60.9 µM. Further, the hemolysis at 10 min, 1000 µM in series [2] was less than 5%.
Turning to `CCCCc1cn(C2C3=C(OC2(C)C)c2ccccc2C(=O)C3=O)nn1` (stereo unspecified), the Activity in the series with PBMC [1] was greater than 80%. Besides, the IC50 in the series with MOLT-4 was 1.92 µM; with CCRF-CEM, 3.73 µM; in series [3], 3.79 µM; with K562 it was 3.78 µM. In series [2], the hemolysis at 10 min, 1000 µM is less than 5%.
Regarding `CCCCCc1cn(C2C3=C(OC2(C)C)c2ccccc2C(=O)C3=O)nn1` (stereo unspecified), the Activity in the series with PBMC [1] is given as greater than 80%. The IC50 in the series on MOLT-4 was found to be 2.28 µM; with CCRF-CEM it was 27.6 µM; in series [3], 30 µM; in the series on K562, 2.68 µM. The hemolysis at 10 min, 1000 µM in [2] was less than 5%.
As to `CCCCCCc1cn(C2C3=C(OC2(C)C)c2ccccc2C(=O)C3=O)nn1` (stereo unspecified), the Activity in the series on PBMC [1] is greater than 80%. The IC50 in the series on MOLT-4 was 2.17 µM; with CCRF-CEM, 7.3 µM; in series [3], 5.58 µM. In series [2], the hemolysis at 10 min, 1000 µM was less than 5%.
On to `CCC(C)(O)c1cn(C2C3=C(OC2(C)C)c2ccccc2C(=O)C3=O)nn1` (stereo unspecified), for which the Activity result with PBMC [1] is reported as “Non-toxic”. In addition, the IC50 with MOLT-4 was determined as 1.98 µM; in the series with CCRF-CEM, 3.57 µM; in [3], 5.63 µM; with K562 it was 1.39 µM. Also, the hemolysis at 10 min, 1000 µM in series [2] was less than 5%.
Turning to `CC(C)CC(C)(O)c1cn(C2C3=C(OC2(C)C)c2ccccc2C(=O)C3=O)nn1` (stereo unspecified), the Activity with PBMC [1] was greater than 80%. Besides, the IC50 with MOLT-4 amounted to 1.47 µM; with CCRF-CEM, 1.77 µM; in series [3], 1.32 µM; with K562, 1.91 µM. For the same compound, in series [2], the hemolysis at 10 min, 1000 µM was less than 5%.
As for `CC(=O)OCc1cn(C2C3=C(OC2(C)C)c2ccccc2C(=O)C3=O)nn1` (stereo unspecified), the Activity in the series on PBMC [1] is greater than 80%. For the same compound, the IC50 came to 0.16 µM in the series with MOLT-4, 0.31 µM in the series on CCRF-CEM, 9.58 µM in series [3] and 8.35 µM with K562. Moreover, the hemolysis at 10 min, 1000 µM in series [2] was less than 5%.
With `CC1(C)OC2=C(C(=O)C(=O)c3ccccc32)C1n1cc(CCl)nn1` (stereo unspecified), the Activity result (in the series with PBMC [1]; in series [4]) was “Non-toxic” each time. Moreover, the IC50 in the series with MOLT-4 turned out to be 0.48 µM; in the series on CCRF-CEM it was 0.67 µM; in series [3], 0.98 µM; in the series on K562, 1.38 µM. Further, in series [2], the hemolysis at 10 min, 1000 µM was greater than 5%.
Turning to `CC1(C)OC2=C(C(=O)C(=O)c3ccccc32)C1n1cc(CCCCl)nn1` (stereo unspecified), the Activity with PBMC [1] is on record as greater than 80%. Besides, the IC50 with MOLT-4 was 0.05 µM; in the series with CCRF-CEM, 0.34 µM; in series [3], 0.93 µM; in the series on K562, 2.07 µM; in the series on PBMC [5], greater than 10 µM. In addition, the hemolysis at 10 min, 1000 µM in series [2] was less than 5%.
For the compound `CC1(C)OC2=C(C(=O)C(=O)c3ccccc32)C1n1cc(C2(O)CCCCC2)nn1` (stereo unspecified), in the series on PBMC [1], the Activity is on record as greater than 80%. Further, the IC50 was found to be 2.58 µM in the series with MOLT-4, 2.79 µM in the series with CCRF-CEM, 4.92 µM in [3] and 1.53 µM in the series with K562. Besides, the hemolysis at 10 min, 1000 µM in series [2] was less than 5%.
As for `CC1(C)OC2=C(C(=O)C(=O)c3ccccc32)C1n1cc(-c2ccccc2)nn1` (stereo unspecified), the Activity result is “Non-toxic” with PBMC [1] and 30% in the series with PBMC [6]. For the same compound, the IC50 in the series on MOLT-4 is 0.75 µM; in the series with CCRF-CEM it was 1.96 µM; in series [3], 12.8 µM; with K562, 14.4 µM. Besides, the hemolysis at 10 min, 1000 µM in series [2] is less than 5%.
For the compound `CC(C)(O)c1cn(C2C3=C(OC2(C)C)c2ccccc2C(=O)C3=O)nn1` (stereo unspecified), in the series on PBMC [1], the Activity was greater than 80%. In addition, the IC50 with MOLT-4 was 2.16 µM; in the series on CCRF-CEM, 1.73 µM; in [3], 2 µM; in the series with K562, 2.43 µM. Further, the hemolysis at 10 min, 1000 µM in series [2] is less than 5%.
`CC1(C)OC2=C(C(=O)C(=O)c3ccccc32)C1n1cc(COC2CCCCO2)nn1` (stereo unspecified): in the series on PBMC [1], the Activity was greater than 80%. Further, the IC50 with MOLT-4 was determined as 2.04 µM; with CCRF-CEM, 3.16 µM; in series [3], 5.63 µM; in the series on K562, 1.84 µM. Besides, the hemolysis at 10 min, 1000 µM in [2] was less than 5%.
In the case of `CC1(C)OC2=C(C(=O)C(=O)c3ccccc32)C1N=[N+]=[N-]` (stereo unspecified), the Activity in the series with PBMC [1] is greater than 80%. Also, the IC50 came out at 3.64 µM with MOLT-4, 3.18 µM in the series on CCRF-CEM, 6.06 µM in series [3] and 1.58 µM in the series with K562.
On to `CC1(C)OC2=C(C(=O)C(=O)c3ccccc32)C1n1cc(CO)nn1` (stereo unspecified), for which the Activity in the series on PBMC [1] is greater than 80%. Moreover, the IC50 came to 1.35 µM with MOLT-4, 1.53 µM in the series on CCRF-CEM, 5.33 µM in series [3] and 1.58 µM in the series with K562. The hemolysis at 10 min, 1000 µM in series [2] was less than 5%.
As for `COc1cccc2c1C(=O)c1c(O)c3c(c(O)c1C2=O)C[C@@](O)(C(=O)CO)C[C@@H]3O[C@H]1C[C@H](N)[C@H](O)[C@H](C)O1` [DOXORUBICIN HYDROCHLORIDE], the Activity in the series on PBMC [1] is on record as greater than 80%. Moreover, the values for the IC50 with MOLT-4 and in the series on CCRF-CEM were 0.07 µM and 0.15 µM, respectively.
For `CC1(C)CC2=C(O1)c1ccccc1C(=O)C2=O` [NOR-BETA-LAPACHONE], the Activity with PBMC [1] is greater than 80%. Further, the IC50 in series [7] was greater than 22 µM; with MOLT-4 it was 13.6 µM; in the series with V79, 13 µM; with CCRF-CEM it was 15.2 µM; in series [3], 17.2 µM; with K562 it was 2.28 µM.
